Experiment [1] concerns the target Leukocyte tyrosine kinase receptor (Homo sapiens) (UniProt P29376). Kind of experiment: Inhibition of LTK at 1 uM. The method in brief: (§1)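 Single-concentration screen on the Ambit KINOMEscan platform, run against a panel of 250–400 kinases. Per-kinase inhibition was also summarized as S(90), the fraction of kinases inhibited by more than 90%.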
Experiment [2] deals with T1, Dual specificity mitogen-activated protein kinase kinase 4 (Homo sapiens) (UniProt P45985).
T1 sequence (whole entry): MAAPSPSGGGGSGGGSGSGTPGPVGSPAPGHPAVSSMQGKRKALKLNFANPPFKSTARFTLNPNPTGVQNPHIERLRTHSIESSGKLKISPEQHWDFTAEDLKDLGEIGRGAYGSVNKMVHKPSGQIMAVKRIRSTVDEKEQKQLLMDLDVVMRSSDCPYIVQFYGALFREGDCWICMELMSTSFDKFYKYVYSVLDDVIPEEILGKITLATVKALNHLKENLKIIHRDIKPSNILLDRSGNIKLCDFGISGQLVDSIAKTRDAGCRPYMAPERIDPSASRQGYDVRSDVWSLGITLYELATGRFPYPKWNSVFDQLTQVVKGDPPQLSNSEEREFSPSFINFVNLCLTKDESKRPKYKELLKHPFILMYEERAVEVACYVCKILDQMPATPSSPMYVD
Kind of experiment: Inhibition of MEK4 at 1 uM.

The target in experiment [3] is Mitogen-activated protein kinase kinase kinase 11 (Homo sapiens) (UniProt Q16584). Kind of experiment: Inhibition of MLK3 at 1 uM. In short, it runs like this:
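Kinase-panel screen using KINOMEscan technology, with 250–400 kinases per panel. Each compound was tested at a single concentration, and inhibition of each kinase was recorded. Selectivity was summarised as S(90), the fraction of kinases inhibited by more than 90%.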

Experiment [4] addresses Phosphatidylinositol 4,5-bisphosphate 3-kinase catalytic subunit beta isoform (Homo sapiens) (UniProt P42338). Kind of experiment: Inhibition of PIK3CB at 1 uM.
Experiment [5] has as its target SRSF protein kinase 1 (Homo sapiens) (UniProt Q96SB4). Kind of experiment: Inhibition of SRPK1 at 1 uM.
For experiment [6], the target named is Serine/threonine-protein kinase 35 (Homo sapiens) (UniProt Q8TDR2). Kind of experiment: Inhibition of STK35 at 1 uM.
For experiment [7], the target named is Activated CDC42 kinase 1 (Homo sapiens) (UniProt Q07912). Kind of experiment: Inhibition of TNK2 at 1 uM. The method in brief:
as §1

Experiment [8] addresses T2, Testis-specific serine/threonine-protein kinase 1 (Homo sapiens) (UniProt Q9BXA7).
T2 sequence (whole entry): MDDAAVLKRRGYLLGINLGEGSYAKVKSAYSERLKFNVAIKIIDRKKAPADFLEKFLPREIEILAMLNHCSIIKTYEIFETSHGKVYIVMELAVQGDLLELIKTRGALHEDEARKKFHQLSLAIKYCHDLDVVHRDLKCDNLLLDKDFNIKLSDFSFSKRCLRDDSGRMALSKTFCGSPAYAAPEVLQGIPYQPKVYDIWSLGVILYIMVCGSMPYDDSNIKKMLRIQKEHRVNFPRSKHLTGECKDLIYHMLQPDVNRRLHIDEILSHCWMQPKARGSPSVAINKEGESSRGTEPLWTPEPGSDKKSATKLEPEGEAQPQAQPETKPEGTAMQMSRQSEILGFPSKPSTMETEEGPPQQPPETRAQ
Kind of experiment: Inhibition of TSSK1B at 1 uM.

Experiment [9] concerns the target Serine/threonine-protein kinase 32B (Homo sapiens) (UniProt Q9NY57). Kind of experiment: Inhibition of YANK2 at 1 uM.
Experiment [10] concerns the target T3, Atypical kinase COQ8B, mitochondrial (Homo sapiens) (UniProt Q96D53).
T3 sequence (whole entry): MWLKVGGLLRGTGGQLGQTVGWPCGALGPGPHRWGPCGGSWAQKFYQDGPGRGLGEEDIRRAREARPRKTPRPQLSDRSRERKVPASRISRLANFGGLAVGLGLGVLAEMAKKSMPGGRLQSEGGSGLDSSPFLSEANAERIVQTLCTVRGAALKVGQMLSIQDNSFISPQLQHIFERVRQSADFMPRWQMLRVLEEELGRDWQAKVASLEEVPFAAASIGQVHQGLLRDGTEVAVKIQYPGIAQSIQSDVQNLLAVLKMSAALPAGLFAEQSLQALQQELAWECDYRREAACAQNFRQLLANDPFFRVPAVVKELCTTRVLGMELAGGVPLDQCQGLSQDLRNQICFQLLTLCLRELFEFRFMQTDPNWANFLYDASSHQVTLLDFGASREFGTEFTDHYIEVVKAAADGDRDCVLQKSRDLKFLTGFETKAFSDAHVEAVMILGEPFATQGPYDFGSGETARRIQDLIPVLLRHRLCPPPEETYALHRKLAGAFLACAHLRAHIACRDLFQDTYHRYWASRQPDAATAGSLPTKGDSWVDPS
Kind of experiment: Inhibition of ADCK4 at 1 uM. In short, it runs like this:
(§2)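 Ambit KINOMEscan screen at a single concentration across a 250–400 kinase panel, recorded as percent inhibition. Selectivity was expressed as S(90), the fraction of kinases inhibited >90%.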

The target of experiment [11] is Calcium/calmodulin-dependent protein kinase type 1G (Homo sapiens) (UniProt Q96NX5). Kind of experiment: Inhibition of CAMK1G at 1 uM. In short, it runs like this: as §2
Experiment [12] has as its target Calcium/calmodulin-dependent protein kinase type II subunit alpha (Homo sapiens) (UniProt Q9UQM7). Kind of experiment: Inhibition of CAMK2A at 1 uM. In short, it runs like this:
as §2

For experiment [13], the target named is Calcium/calmodulin-dependent protein kinase type II subunit beta (Homo sapiens) (UniProt Q13554). Kind of experiment: Inhibition of CAMK2B at 1 uM. In short, it runs like this:
as §2

Experiment [14] concerns the target T4, Megakaryocyte-associated tyrosine-protein kinase (Homo sapiens) (UniProt P42679).
T4 sequence (whole entry): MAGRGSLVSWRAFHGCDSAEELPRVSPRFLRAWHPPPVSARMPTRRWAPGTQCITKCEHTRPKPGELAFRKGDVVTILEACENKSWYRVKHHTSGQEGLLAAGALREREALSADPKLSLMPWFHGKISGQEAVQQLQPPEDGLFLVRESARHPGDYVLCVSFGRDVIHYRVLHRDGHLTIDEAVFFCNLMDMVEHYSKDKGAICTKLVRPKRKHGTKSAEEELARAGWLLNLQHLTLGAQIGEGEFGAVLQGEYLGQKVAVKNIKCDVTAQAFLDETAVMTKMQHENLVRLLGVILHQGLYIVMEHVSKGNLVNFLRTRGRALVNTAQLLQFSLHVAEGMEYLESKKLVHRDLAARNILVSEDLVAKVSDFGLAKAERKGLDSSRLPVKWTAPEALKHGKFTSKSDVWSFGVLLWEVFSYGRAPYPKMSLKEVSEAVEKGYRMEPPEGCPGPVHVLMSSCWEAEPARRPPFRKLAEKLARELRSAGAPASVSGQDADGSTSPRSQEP
Kind of experiment: Inhibition of CTK at 1 uM.

For experiment [15], the target named is Tyrosine-protein kinase Fer (Homo sapiens) (UniProt P16591). Kind of experiment: Inhibition of FER at 1 uM. In short, it runs like this:
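Single-concentration screen using Ambit Bioscience KINOMEscan technology across a panel of 250–400 kinases. Per-kinase inhibition from this screen was summarized as S(90), the fraction of kinases inhibited by more than 90%.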

Experiment [16] addresses Tyrosine-protein kinase HCK (Homo sapiens) (UniProt P08631). Kind of experiment: Inhibition of HCK at 1 uM. The method in brief:
as §1

The text below walks through data of ChEMBL document CHEMBL1165965, “Synthesis and structure-activity relationships of 1,2,3,4-tetrahydropyrido[2,3-b]pyrazines as potent and selective inhibitors of the anaplastic lymphoma kinase” (Bioorg Med Chem, 2010).

The inhibition is the change of the read-out against control, counted positive when it falls.

Molecules are shown by their SMILES.

Sequence of Activated CDC42 kinase 1 (Homo sapiens) (Q07912 whole entry, looked up): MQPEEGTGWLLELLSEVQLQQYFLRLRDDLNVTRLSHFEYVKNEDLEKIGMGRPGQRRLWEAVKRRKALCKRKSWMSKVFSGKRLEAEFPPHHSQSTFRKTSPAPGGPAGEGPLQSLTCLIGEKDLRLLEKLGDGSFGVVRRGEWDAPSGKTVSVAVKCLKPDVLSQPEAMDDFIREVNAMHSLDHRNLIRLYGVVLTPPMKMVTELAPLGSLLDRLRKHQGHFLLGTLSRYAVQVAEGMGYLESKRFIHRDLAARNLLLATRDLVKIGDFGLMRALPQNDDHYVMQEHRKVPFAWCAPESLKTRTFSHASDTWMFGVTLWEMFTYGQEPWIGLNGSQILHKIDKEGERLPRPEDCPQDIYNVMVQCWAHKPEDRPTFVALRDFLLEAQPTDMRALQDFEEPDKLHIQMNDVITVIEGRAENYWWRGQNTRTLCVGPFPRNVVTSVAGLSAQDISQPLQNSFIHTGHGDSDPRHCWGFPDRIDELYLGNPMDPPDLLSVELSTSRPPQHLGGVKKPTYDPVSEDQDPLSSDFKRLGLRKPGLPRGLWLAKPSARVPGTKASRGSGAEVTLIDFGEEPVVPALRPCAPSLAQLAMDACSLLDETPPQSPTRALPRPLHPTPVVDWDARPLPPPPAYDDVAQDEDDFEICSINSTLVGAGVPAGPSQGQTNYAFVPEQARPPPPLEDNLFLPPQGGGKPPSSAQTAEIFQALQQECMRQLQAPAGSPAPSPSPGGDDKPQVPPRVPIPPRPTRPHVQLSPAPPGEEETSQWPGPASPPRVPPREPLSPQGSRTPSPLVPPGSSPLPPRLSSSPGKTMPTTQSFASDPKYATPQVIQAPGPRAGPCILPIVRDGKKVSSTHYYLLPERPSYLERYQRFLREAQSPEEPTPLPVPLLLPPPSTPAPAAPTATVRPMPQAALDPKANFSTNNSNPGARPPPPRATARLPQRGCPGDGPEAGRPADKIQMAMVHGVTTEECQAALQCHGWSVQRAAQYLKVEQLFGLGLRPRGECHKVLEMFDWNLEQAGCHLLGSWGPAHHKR
Sequence of Serine/threonine-protein kinase 35 (Homo sapiens) (Q8TDR2 whole entry): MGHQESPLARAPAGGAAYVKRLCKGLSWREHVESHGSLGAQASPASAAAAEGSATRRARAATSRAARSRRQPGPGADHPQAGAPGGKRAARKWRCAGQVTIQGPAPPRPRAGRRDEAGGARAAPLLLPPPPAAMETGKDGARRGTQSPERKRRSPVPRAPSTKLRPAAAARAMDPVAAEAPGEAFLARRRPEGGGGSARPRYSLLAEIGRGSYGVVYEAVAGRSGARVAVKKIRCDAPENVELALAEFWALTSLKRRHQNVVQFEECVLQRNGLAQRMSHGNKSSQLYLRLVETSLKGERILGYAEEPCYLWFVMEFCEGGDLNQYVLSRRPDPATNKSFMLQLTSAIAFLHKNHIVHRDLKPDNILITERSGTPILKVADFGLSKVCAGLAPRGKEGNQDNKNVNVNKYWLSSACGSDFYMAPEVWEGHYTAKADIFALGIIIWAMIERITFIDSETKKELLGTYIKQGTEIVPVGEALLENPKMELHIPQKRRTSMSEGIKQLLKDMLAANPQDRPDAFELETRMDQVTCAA
Sequence of Serine/threonine-protein kinase 32B (Homo sapiens) (Q9NY57 whole entry): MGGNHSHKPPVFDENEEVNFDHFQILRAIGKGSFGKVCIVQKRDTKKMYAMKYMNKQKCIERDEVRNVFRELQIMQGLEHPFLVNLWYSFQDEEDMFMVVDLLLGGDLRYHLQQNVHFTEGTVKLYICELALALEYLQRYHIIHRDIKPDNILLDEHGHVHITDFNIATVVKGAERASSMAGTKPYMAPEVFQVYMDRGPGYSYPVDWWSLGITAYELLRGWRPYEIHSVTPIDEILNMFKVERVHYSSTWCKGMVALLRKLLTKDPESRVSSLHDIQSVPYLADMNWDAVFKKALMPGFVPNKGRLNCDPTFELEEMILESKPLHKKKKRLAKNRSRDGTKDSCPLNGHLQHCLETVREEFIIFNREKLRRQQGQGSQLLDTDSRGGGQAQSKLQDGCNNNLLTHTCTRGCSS
Sequence of Calcium/calmodulin-dependent protein kinase type II subunit alpha (Homo sapiens) (Q9UQM7 whole entry): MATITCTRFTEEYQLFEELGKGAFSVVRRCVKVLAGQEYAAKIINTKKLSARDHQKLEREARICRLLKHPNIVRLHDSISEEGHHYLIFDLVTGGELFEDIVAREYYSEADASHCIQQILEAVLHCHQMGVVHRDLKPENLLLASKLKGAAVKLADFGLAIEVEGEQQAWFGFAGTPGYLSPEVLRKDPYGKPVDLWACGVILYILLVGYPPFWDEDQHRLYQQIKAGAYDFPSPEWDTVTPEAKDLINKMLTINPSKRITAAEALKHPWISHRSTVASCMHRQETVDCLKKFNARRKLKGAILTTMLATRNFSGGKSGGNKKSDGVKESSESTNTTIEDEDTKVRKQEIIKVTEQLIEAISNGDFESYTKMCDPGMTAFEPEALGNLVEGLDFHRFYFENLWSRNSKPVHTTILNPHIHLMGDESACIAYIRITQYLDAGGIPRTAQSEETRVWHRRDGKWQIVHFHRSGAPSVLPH
Sequence of Tyrosine-protein kinase HCK (Homo sapiens) (P08631 2-526 limits assumed): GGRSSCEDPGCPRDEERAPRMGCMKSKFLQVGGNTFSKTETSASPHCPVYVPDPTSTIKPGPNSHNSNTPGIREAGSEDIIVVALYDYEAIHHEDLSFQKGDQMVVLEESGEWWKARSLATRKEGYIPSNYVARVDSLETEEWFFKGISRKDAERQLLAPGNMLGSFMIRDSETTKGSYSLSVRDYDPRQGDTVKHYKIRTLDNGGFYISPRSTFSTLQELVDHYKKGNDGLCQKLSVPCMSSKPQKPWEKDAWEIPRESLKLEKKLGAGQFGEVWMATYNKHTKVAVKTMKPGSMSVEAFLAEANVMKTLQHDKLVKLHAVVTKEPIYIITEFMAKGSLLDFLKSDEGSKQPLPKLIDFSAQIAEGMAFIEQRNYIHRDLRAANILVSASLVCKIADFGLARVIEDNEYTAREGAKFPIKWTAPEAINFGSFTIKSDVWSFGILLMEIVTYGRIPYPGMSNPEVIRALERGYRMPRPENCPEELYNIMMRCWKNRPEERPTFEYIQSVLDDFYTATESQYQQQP
Sequence of Calcium/calmodulin-dependent protein kinase type II subunit beta (Homo sapiens) (Q13554 whole entry): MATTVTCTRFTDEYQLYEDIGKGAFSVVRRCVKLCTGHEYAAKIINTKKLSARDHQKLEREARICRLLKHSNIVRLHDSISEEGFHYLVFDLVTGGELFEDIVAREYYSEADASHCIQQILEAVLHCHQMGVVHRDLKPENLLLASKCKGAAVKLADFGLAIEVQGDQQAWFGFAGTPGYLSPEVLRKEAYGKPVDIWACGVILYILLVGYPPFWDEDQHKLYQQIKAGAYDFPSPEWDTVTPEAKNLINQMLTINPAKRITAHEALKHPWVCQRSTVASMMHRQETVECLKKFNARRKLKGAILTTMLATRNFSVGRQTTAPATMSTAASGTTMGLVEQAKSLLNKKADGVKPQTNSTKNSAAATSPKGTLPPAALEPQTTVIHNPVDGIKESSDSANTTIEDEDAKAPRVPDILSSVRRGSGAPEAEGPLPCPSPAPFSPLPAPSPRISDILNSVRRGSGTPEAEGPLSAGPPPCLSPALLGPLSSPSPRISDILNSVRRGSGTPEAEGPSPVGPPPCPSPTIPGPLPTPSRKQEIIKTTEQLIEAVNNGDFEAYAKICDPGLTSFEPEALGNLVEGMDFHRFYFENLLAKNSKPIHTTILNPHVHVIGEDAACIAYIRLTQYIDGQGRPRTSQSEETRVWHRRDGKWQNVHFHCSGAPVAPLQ
Sequence of Tyrosine-protein kinase Fer (Homo sapiens) (P16591 whole entry, looked up): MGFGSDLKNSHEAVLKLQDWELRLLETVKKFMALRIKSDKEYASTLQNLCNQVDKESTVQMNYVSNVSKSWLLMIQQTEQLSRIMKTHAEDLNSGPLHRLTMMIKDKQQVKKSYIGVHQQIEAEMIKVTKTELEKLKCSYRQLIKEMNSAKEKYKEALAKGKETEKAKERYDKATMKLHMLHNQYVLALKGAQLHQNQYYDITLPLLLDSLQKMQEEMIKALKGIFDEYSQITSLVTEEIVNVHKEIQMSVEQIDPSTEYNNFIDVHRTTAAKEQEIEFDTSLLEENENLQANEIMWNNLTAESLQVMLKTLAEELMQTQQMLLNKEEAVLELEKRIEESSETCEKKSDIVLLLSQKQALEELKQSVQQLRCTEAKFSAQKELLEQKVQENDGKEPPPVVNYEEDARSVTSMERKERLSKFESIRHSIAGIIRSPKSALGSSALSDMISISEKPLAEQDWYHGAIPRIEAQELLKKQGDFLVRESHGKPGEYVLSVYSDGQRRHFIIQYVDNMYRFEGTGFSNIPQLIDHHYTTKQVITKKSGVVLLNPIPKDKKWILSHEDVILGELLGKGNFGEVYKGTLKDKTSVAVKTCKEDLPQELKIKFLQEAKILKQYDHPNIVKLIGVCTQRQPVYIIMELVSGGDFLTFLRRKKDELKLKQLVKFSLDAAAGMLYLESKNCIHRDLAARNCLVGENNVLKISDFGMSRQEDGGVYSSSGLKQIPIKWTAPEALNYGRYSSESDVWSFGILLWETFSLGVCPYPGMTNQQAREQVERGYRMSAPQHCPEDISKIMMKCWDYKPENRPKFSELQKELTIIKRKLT
Sequence of Calcium/calmodulin-dependent protein kinase type 1G (Homo sapiens) (Q96NX5 whole entry): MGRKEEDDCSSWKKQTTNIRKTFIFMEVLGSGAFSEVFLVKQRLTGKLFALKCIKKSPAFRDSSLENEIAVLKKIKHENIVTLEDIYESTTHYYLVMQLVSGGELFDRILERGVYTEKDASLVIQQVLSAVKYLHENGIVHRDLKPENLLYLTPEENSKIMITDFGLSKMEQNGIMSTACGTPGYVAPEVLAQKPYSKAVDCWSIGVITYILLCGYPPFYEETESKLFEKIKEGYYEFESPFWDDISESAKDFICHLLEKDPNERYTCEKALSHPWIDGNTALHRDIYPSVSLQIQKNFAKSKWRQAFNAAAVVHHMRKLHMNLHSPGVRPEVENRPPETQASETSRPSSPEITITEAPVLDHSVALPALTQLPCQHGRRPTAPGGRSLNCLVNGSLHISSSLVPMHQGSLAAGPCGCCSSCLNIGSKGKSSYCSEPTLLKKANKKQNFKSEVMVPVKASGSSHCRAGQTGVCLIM

Regarding `CN1CCN(c2ccc(-c3cnc4c(c3)N(Cc3c(F)ccc(F)c3Cl)CCN4)cn2)CC1`, the inhibition was 97% in experiment [1]; less than 50% in [2]; less than 50% in experiment [3]; less than 50% in experiment [4]; less than 50% in experiment [5]; less than 50% in experiment [6]. Further, the inhibition in experiment [7] is 85%; in [8] it was less than 50%; in experiment [9] it was less than 50%; in experiment [10] it was less than 50%; in experiment [11], less than 50%; in experiment [12] it was less than 50%. Also, the inhibition in experiment [13], in [14], in [15] and in [16] was less than 50% in each case.

Turning to `CC(=O)N1CCN(c2cc(-c3cnc4c(c3)N(Cc3cc(Cl)ccc3C(F)(F)F)CCN4)ccn2)CC1`, the inhibition in experiment [1] is 99%; in [2], less than 50%; in [3], less than 50%; in experiment [4], less than 50%; in experiment [5], less than 50%; in [6] it was less than 50%. Also, the inhibition was 99% in experiment [7]; less than 50% in experiment [8]; less than 50% in [9]; less than 50% in [10]; less than 50% in experiment [11]; less than 50% in experiment [12]. The inhibition in experiment [13], in [14], in [15] and in [16] was less than 50% throughout.
